Rows were chosen to be rich in hits. Some 3.5% of all compounds tested hit in one or more screens of this group.
RGS4 inh: inhibitors of human RGS4. HEK293 M3R/RGS4 inducible, Fluo-4 calcium flux; stronger effect = higher value; triggered by carbachol at its EC20. P49798. 0.45% of 310,000 active. B-score at 10 µM;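 active = B-score, a plate-corrected calcium signal, over three deviations above library mean, with baseline fluorescence within five deviations of library mean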;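 also: RGS4 expression induced by doxycycline in cells with stable M3 receptor; B-score is computed from the integrated fluorescence ratio over baseline after carbachol; higher B-score means a larger calcium signal and so more RGS4 inhibition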
Target sequence (P49798 whole entry, looked up): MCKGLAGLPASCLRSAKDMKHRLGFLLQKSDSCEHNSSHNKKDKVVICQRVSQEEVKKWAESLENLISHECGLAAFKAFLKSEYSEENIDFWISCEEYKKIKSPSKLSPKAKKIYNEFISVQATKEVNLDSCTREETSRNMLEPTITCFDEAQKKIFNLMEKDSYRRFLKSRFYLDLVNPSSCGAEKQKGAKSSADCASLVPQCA
MrgX1 antagonist: antagonists of human MrgX1 receptor. MRGX1-HEK293 calcium flux, Fluo-4, BAM8-22 antagonism; stronger effect = lower value. B-score at 10 µM. 1.3% of 310,000 active;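 active = calcium-response B-score plate-corrected more than 3 library SD below zero, starting fluorescence within 5 deviations, no agonist response on first addition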;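 also: peak minus trough fluorescence over baseline after final BAM8-22 challenge near maximal dose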
Target sequence (Q96LB2 whole entry, looked up): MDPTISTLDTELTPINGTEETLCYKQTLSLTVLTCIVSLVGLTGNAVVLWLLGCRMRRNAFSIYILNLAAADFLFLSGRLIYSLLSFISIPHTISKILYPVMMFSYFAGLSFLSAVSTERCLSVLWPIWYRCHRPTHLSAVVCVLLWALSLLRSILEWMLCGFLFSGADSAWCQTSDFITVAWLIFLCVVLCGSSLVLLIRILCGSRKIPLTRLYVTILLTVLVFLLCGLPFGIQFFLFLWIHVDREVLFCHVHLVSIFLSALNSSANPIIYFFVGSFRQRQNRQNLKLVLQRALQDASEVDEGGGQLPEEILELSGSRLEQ
RGS4 pot: potentiators or activators of RGS4. HEK293 M3R/inducible RGS4, carbachol calcium flux Fluo4; stronger effect = lower value. B-score at 10 µM. 0.92% of 310,000 active. AID 463111;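 active = B-score of the integrated calcium signal more than 4 SD below the library mean, with starting fluorescence not abnormally high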;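 also: negative B-score means reduced calcium response which marks RGS4 activation or potentiation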
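Test system: HEK293 cells with stable M3R and inducible RGS4; also added: carbachol at ECmax as muscarinic agonist stimulus; schedule: dye loading 30 min 37 °C, buffer rest 30 min RT; technique: kinetic calcium fluorescence imaging with Fluo4-AM dye, 2 µM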
MrgX1 allo act: human MrgX1 positive allosteric modulation, primary screen; Q96LB2; MrgX1-HEK293, Fluo-4 calcium flux, FDSS; stronger effect = higher value; B-score at 10 µM; 0.63% of 310,000 active; AID 588675;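 active = plate-corrected calcium response at least 3 library SD above typical, normal starting fluorescence, not activating the receptor alone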;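 also: compound read alongside a low EC10 to EC30 dose of BAM8-22 agonist; peak minus trough fluorescence over baseline measured at the second addition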
MrgX1 agonist: human MrgX1 receptor agonism, primary screen; AID 588627; 0.44% of 310,000 active; MrgX1-HEK293 cells, Fluo-4 calcium fluorescence, agonist mode; stronger effect = higher value; Q96LB2; B-score at 10 µM;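 active = calcium response B-score plate-corrected fluorescence ratio at least 3 library SD, with starting fluorescence B-score inside 5 SD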
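times = overnight plating, then 30 min 37 °C plus 30 min room-temperature dye loading | assay system = stable human MrgX1 HEK293 cell line | input = fifteen thousand cells per well | signal = kinetic calcium dye fluorescence, Fluo-4 NW | dosing = compound delivered in addition one of three | read-out = B-scored fluorescence response ratio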
MrgX1 PAM conf: human MrgX1 positive allosteric modulation, re-confirmation. activation (ratio percentage), % at 10 µM. shares compounds with MrgX1 allo act. MrgX1-HEK293, Fluo-4 calcium fluorescence, FDSS. 13% of 1,200 active;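 active = ratio at least 3 SD above the weak peptide control, stable starting fluorescence, no direct agonism earlier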;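 also: compound followed by low BAM8-22 agonist challenge near EC20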
HEK293 Ca flux: MrgX1 antagonist counter-screen hit in parental HEK293 cells; shares compounds with MrgX1 antagonist; Fluo-4 calcium fluorescence, FDSS; fluorescence ratio F(max-min)/F0 at 10 µM; 2% of 4,000 active; AID 624111;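 active = duplicate-averaged calcium fluorescence ratio at least three times the standard deviation of buffer wells, a nonspecific response in parental cells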
HEK293 Ca counter: activity in parental HEK293 cells without MrgX1 | shares compounds with MrgX1 antagonist | parental HEK293 calcium flux, Fluo-4 fluorescence ratio; stronger effect = higher value | fluorescence ratio F(max-min)/F0 at 10 µM | 0.4% of 4,000 active;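 active = calcium fluorescence ratio, averaged over duplicates, at least 3 SD of the buffer-well ratio, meaning a nonspecific response in receptor-free cells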;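 also: untransfected parental HEK293 lacking MrgX1 used as counterscreen for MrgX1 allosteric activators; fluorescence change taken during the second addition on a kinetic imager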
HEK293 Ca cntr2: MrgX1 activator counter-screen hit in parental HEK293 cells. shares compounds with MrgX1 antagonist. Fluo-4 calcium fluorescence (FDSS); stronger effect = higher value. fluorescence ratio F(max-min)/F0 at 10 µM. 8.7% of 4,000 active;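 active = calcium fluorescence ratio at least three times the spread of buffer wells, meaning a non-specific response in parental cells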
Large screens that a line does not name were inactive (follow-up assays come after a bar, where shown).

CCn1c(/N=C/c2ccccc2NS(=O)(=O)c2ccc(C)cc2)nc2ccccc21	MrgX1 allo act 14 (no result: RGS4 inh, RGS4 pot) | MrgX1 PAM conf inactive | HEK293 Ca flux inactive | HEK293 Ca counter inactive | HEK293 Ca cntr2 inactive
CC12CCC(C)(c3nc4ccccc4nc31)C2(C)C	MrgX1 allo act 6.9 | MrgX1 PAM conf inactive | HEK293 Ca flux inactive | HEK293 Ca counter inactive | HEK293 Ca cntr2 inactive
CCNc1nc(Oc2ccc(OC)cc2)cc(C(F)(F)F)n1	MrgX1 allo act 10 | MrgX1 PAM conf inactive | HEK293 Ca flux inactive | HEK293 Ca counter inactive | HEK293 Ca cntr2 inactive
O=C(COC(=O)c1cc(=O)[nH]c2ccccc12)Nc1ccc(Cl)cn1	none
O=S(=O)(c1ccccc1Br)N1CCN(c2ncccn2)CC1	MrgX1 allo act 6.7 | MrgX1 PAM conf inactive | HEK293 Ca flux inactive | HEK293 Ca counter inactive | HEK293 Ca cntr2 inactive
CC(C)CNC(=O)COC(=O)CCC(=O)c1ccc(Cl)cc1	none
COc1cccc(CN2CC(C(=O)N(C)Cc3nc4ccc(F)cc4[nH]3)CCC2=O)c1 (stereo unspecified)	MrgX1 allo act 7 | MrgX1 PAM conf inactive | HEK293 Ca flux inactive | HEK293 Ca counter inactive | HEK293 Ca cntr2 inactive
CC(Cc1cccs1)NC(=O)Nc1ccc(F)cc1 (stereo unspecified)	none
CCNc1nc(Sc2ccc(C)cc2)cc(C(F)(F)F)n1	MrgX1 allo act 6.8 | MrgX1 PAM conf 15% | HEK293 Ca flux inactive | HEK293 Ca counter inactive | HEK293 Ca cntr2 inactive
CCc1nc(N2CCN(S(C)(=O)=O)CC2)c2c3c(sc2n1)CCCC3	MrgX1 allo act 7.3 | MrgX1 PAM conf inactive | HEK293 Ca flux inactive | HEK293 Ca counter inactive | HEK293 Ca cntr2 inactive
CCOC(=O)c1c(-c2ccccc2)csc1NC(=O)/C(C#N)=C/c1ccc(O)c(OC)c1	MrgX1 allo act 117 | MrgX1 PAM conf inactive | HEK293 Ca flux 0.049 | HEK293 Ca counter inactive | HEK293 Ca cntr2 85
COc1ccc2[nH]cc(C(=O)CCl)c2c1	MrgX1 allo act 21 | MrgX1 PAM conf inactive | HEK293 Ca flux inactive | HEK293 Ca counter inactive | HEK293 Ca cntr2 inactive
COc1ccc(NC(=O)/C(=C\c2ccc(F)cc2)NC(=O)c2ccco2)cc1	none
Cc1ccnc(NC(=O)c2ccc(Cl)s2)c1	MrgX1 allo act 8.5 | MrgX1 PAM conf inactive | HEK293 Ca flux inactive | HEK293 Ca counter inactive | HEK293 Ca cntr2 inactive
COCCN(C(=O)CCl)C(C(=O)NC1CCCCC1)c1ccccc1C (stereo unspecified)	none
CCCS(=O)(=O)N1CCCC(C(=O)NCCCN(C)c2ccccc2)C1 (stereo unspecified)	none
Cc1ccc(NC(=O)c2ccc(NS(=O)(=O)c3c(C)noc3C)cc2)cc1C	MrgX1 allo act 13 | MrgX1 PAM conf 2.3% | HEK293 Ca flux inactive | HEK293 Ca counter inactive | HEK293 Ca cntr2 inactive
Cc1cccc(S(=O)(=O)NC2CCCCCCC2)c1	none
COc1ccccc1CNC(=O)c1oc2ccccc2c1C	MrgX1 allo act 6.7 | MrgX1 PAM conf inactive | HEK293 Ca flux inactive | HEK293 Ca counter inactive | HEK293 Ca cntr2 inactive
CCOC(=O)N1CCN(c2cc(=O)n(-c3cccc(C)c3)c(=O)[nH]2)CC1	MrgX1 allo act 11 | MrgX1 PAM conf inactive | HEK293 Ca flux inactive | HEK293 Ca counter inactive | HEK293 Ca cntr2 inactive
O=C(O)c1cc(O)ccc1NC(=O)C(c1ccccc1)c1ccccc1	none
CN(Cc1ccccc1)C(NC(=O)c1ccco1)C(Cl)(Cl)Cl (stereo unspecified)	MrgX1 allo act 6.6 | MrgX1 PAM conf inactive | HEK293 Ca flux inactive | HEK293 Ca counter inactive | HEK293 Ca cntr2 inactive
COc1ccc(C(=O)NNC(=S)NC(=O)c2cccnc2)cc1	none
Cc1ccc2c(c1)cc1c(=O)n(CC(=O)N3CCCC3)nc(C)n12	none
CCOC(=O)C1CCCN(C(=O)c2cc3cc(F)ccc3[nH]2)C1 (stereo unspecified)	MrgX1 allo act 7.9 | MrgX1 PAM conf inactive | HEK293 Ca flux inactive | HEK293 Ca counter inactive | HEK293 Ca cntr2 inactive
COc1ccccc1N/C(=N/S(=O)(=O)c1ccc(C)cc1)c1ccc(Cl)cc1	none
CCOC(=O)c1ccc(-n2c(CCC(=O)O)ccc2-c2cccs2)cc1	none
Cc1ccc(-n2nc3c(SCCN4CCOCC4)nnc(C)c3c2C)cc1	none
Cc1cccc(NC(=O)c2ccc3c(Cl)c4c(nc3c2)CCCC4)n1	MrgX1 allo act 20 | MrgX1 PAM conf inactive | HEK293 Ca flux inactive | HEK293 Ca counter inactive | HEK293 Ca cntr2 inactive
Cc1ccc(-c2[nH]c3ccccc3c2SCCN)cc1	none
Cc1ccc2[nH]c(C(=O)N3CCOCC3)cc2c1	none
O=C(N/C(=C\c1ccco1)C(=O)N1CCCC(CO)C1)c1ccccc1 (stereo unspecified)	none
COc1ccc2c(C)cc(SCC(=O)N(C)C3CCS(=O)(=O)C3)nc2c1 (stereo unspecified)	MrgX1 allo act 10 | MrgX1 PAM conf inactive | HEK293 Ca flux inactive | HEK293 Ca counter inactive | HEK293 Ca cntr2 inactive
NC(=O)C1CCN(c2ncnc3c(-c4ccccc4)nsc23)CC1	none
CCOC(=O)c1[nH]c2ccc(OC)cc2c1NC(=O)CN1CCc2ccccc2C1	MrgX1 allo act 8.1 | MrgX1 PAM conf inactive | HEK293 Ca flux inactive | HEK293 Ca counter inactive | HEK293 Ca cntr2 inactive
COC(=O)c1cc(NC(=O)Cn2c(=O)cnc3ccccc32)cc(C(=O)OC)c1	none
CC1(c2ccccc2Cl)NC(=O)N(CC(=O)c2ccc3c(c2)OCO3)C1=O (stereo unspecified)	none
Cc1ccc(-n2c(SCC(N)=O)nnc2-c2ccccn2)cc1	none
CCN(Cc1ccc(NC(C)=O)cc1)CC1CCCN(CCc2cccc(F)c2)C1 (stereo unspecified)	none
Cc1cc(C)n(CC(O)Cn2c3ccccc3c3ccccc32)n1 (stereo unspecified)	none
O=C(CC1S/C(=N/N=C2CCCCCC2)NC1=O)Nc1ccccc1C(F)(F)F (stereo unspecified)	none
O=C(CN1CCN(C(=O)c2ccccc2F)CC1)Nc1ccc(Br)cc1	none
Cc1cc(C(=O)Nc2ccccc2N2CCCCC2)no1	none
CSc1nnc(C)c(/C=C/Nc2ccc(F)cc2F)n1	none
O=C(NCCc1ccccc1)c1ccc(Cl)c(S(=O)(=O)N2CCOCC2)c1	none (no result: MrgX1 antagonist, MrgX1 allo act, MrgX1 agonist)
